Activity calls are given as the source filed them. No cut-off for these calls is given here.
Columns and labels:
[1] = test system: HCT-116; experiment: Cytotoxicity against human HCT116 cells assessed as decrease in cell viability after 72 hrs by MTT assay; format: functional, cell-based; conditions: HCT-116, 72 h
Method in brief: (§1)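 For each cell line, 3000 cells per well were cultured overnight, then given fresh medium with compound. Each compound was tested at ≥7 concentrations in a 3-fold dilution series, with a final DMSO-stock dilution of at least 1000-fold. After 72 h, viability was read by MTT (OD 595 nm). Inhibition was calculated as 1 − [(T72 − C0)/(C72 − C0)] against the 0.1% DMSO control and fitted sigmoidally versus log concentration. Values are mean ± SD, n = 3.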

[2] = test system: HepG2; experiment: Cytotoxicity against human HepG2 cells assessed as decrease in cell viability after 72 hrs by MTT assay; format: functional, cell-based; conditions: HepG2, 72 h; method in brief: as §1
[3] = test system: MCF7; experiment: Cytotoxicity against human MCF7 cells assessed as decrease in cell viability after 72 hrs by MTT assay; format: functional, cell-based; conditions: MCF7, 72 h; method in brief: as §1
[4] = test system: HeLa; experiment: Cytotoxicity against human HeLa cells assessed as decrease in cell viability at 10 uM after 72 hrs by MTT assay; format: functional
Method in brief: (§2)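 HeLa cells were exposed to compound at 10 μM for 72 h. Vehicle was medium with 0.1% DMSO; paclitaxel (500 nM) was the positive control. MTT (5 mg/mL stock in PBS) was added for 2 h at 37 °C. Crystals were dissolved in 10% SDS/0.01 M HCl for 24 h at 37 °C, and OD was read at 595 nm. Viability at 0 h was set to 100. Three independent experiments.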

[5] = Cytotoxicity against human HCT15 cells assessed as decrease in cell viability after 72 hrs by MTT assay; format: functional, cell-based; conditions: HCT-15, 72 h; method in brief: as §1
[6] = test system: HeLa; experiment: Induction of apoptosis in human HeLa cells assessed as morphological and condensed or fragmented DNA at 10 uM after 72 hrs by Hoechst 33342 staining in presence of z-VAD-fmk; format: functional, cell-based
Method in brief: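 HeLa cells were treated with compound (10 μM) alone or with zVAD-fmk (50 μM) for 72 h. Controls were medium with 0.1% DMSO, with or without zVAD-fmk. Cells were stained with Hoechst 33342, washed three times with PBS, and imaged by phase contrast and fluorescence microscopy for cell and nuclear morphology.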

[7] = test system: HeLa; experiment: Cytotoxicity against human HeLa cells assessed as decrease in cell viability after 72 hrs by MTT assay; format: functional, cell-based; method in brief: as §1
[8] = test system: MDA-MB-435; experiment: Cytotoxicity against human MDA-MB-435 cells assessed as decrease in cell viability after 72 hrs by MTT assay; format: functional, cell-based; conditions: MDA-MB-435, 72 h; method in brief: as §1
[9] = test system: MCF7; experiment: Cytotoxicity against human MCF7 cells overexpressing HER2 assessed as decrease in cell viability after 72 hrs by MTT assay; format: functional, cell-based; conditions: MCF7, 72 h; method in brief: as §1
[10] = Cytotoxicity against human HeLaC3 sensor cells assessed as decrease in YFP/CFP emission ratio within 72 hrs by FRET assay; format: functional, HeLa C3
Method in brief: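 HeLa-C3 cells stably express a CFP–DEVD linker–YFP FRET caspase-3 sensor. Cells were seeded at 7500 per well, and after 12−16 h a background-subtracted baseline was read (excitation 440 nm; emission 486 nm CFP, 535 nm YFP). Compound at 10 μM was added in fresh medium, with 0.1% DMSO vehicle and 500 nM paclitaxel as positive control. Plates were read repeatedly for up to 72 h. An active compound lowers the YFP/CFP ratio to 3 or below.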

[11] = test system: HeLa; experiment: Cytotoxicity against human HeLa cells assessed as decrease in cell viability at 10 uM after 72 hrs by MTT assay relative to control; format: functional; method in brief: as §2
[12] = test system: HeLa; experiment: Induction of apoptosis in human HeLa cells assessed as caspase-3 activation at 10 uM after 24 hrs; format: functional, cell-based
Method in brief: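 HeLa cells were treated for 24 h with compound (10 μM), against 0.1% DMSO vehicle; the positive control was UV for 3 min, harvested after 6 h. Lysates were made in Tris pH 7.5/Triton buffer with protease inhibitors. A sample of 50 μg protein was incubated with Ac-DEVD-AMC in HEPES pH 7.5 buffer for 1 h at 37 °C in the dark. Fluorescence was read at 355/460 nm and expressed as net reading per μg protein.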

SMILES	IC50 [1] [µM]	IC50 [2] [µM]	IC50 [3] [µM]	viability at 10 µM [4] [%]	IC50 [5] [µM]	Activity [6]	IC50 [7] [µM]	IC50 [8] [µM]	IC50 [9] [µM]	Ratio [10]	fold change (FC) [11]	Activity [12]
COc1cc(O)c2c(=O)c3ccc(O)c(O)c3oc2c1CCC(C)(C)O [NIGROLINEAXANTHONE T]	3.7	4.8	3	50	2.4	inactive	4.7	9	3.8	3	–	–
CC(C)=CCC/C(C)=C/C[C@@H]1C(C)(C)[C@@]2(CC=C(C)C)C(=O)c3c(oc4cc(O)c(O)cc4c3=O)[C@](CC=C(C)C)(C2=O)C1(C)C [OBLONGIFOLIN G]	2.9	7.7	2.6	50	4	inactive	3.9	16.5	2.9	3	>30	Active
CC(C)=CCC/C(C)=C/C[C@H]1C(C)(C)[C@@]2(CC=C(C)C)C(=O)c3c(oc4cc(O)c(O)cc4c3=O)[C@](CC=C(C)C)(C2=O)C1(C)C [OBLONGIFOLIN F]	2.9	7.7	3	50	4.9	inactive	4.2	16.5	5.1	3	>30	Active
CC1(C)C=Cc2cc3c(=O)c4c(O)cc(O)cc4oc3c(O)c2O1	4.7	10.1	11.7	50	5.1	inactive	4.9	3.9	34.4	3	–	–
CC(C)=CCC/C(C)=C/C[C@@H]1C[C@]2(CC=C(C)C)C(=O)[C@@](CC=C(C)C)(C(=O)C(C(=O)c3cccc(O)c3)=C2O)[C@@]1(C)CCC=C(C)C [GARCICOWIN B]	6	6.2	10.8	50	9.6	inactive	10.8	12.6	19.1	3	–	–
